According to ChEMBL document CHEMBL1155708, “Isoaurostatin, a novel topoisomerase inhibitor produced by Thermomonospora alba” (J Nat Prod, 2001):
The source made the active and inactive calls. The calls are words filed in the database; no cut-off is given here.

Key:
[1] = target: T1, DNA topoisomerase (Bos taurus) (UniProt A0JN73); test: Inhibition calf thymus topoisomerase 1 cleavage activity assessed as increase in nicked pBR322 DNA formation after 40 mins by gel electrophoresis
T1 sequence (whole entry): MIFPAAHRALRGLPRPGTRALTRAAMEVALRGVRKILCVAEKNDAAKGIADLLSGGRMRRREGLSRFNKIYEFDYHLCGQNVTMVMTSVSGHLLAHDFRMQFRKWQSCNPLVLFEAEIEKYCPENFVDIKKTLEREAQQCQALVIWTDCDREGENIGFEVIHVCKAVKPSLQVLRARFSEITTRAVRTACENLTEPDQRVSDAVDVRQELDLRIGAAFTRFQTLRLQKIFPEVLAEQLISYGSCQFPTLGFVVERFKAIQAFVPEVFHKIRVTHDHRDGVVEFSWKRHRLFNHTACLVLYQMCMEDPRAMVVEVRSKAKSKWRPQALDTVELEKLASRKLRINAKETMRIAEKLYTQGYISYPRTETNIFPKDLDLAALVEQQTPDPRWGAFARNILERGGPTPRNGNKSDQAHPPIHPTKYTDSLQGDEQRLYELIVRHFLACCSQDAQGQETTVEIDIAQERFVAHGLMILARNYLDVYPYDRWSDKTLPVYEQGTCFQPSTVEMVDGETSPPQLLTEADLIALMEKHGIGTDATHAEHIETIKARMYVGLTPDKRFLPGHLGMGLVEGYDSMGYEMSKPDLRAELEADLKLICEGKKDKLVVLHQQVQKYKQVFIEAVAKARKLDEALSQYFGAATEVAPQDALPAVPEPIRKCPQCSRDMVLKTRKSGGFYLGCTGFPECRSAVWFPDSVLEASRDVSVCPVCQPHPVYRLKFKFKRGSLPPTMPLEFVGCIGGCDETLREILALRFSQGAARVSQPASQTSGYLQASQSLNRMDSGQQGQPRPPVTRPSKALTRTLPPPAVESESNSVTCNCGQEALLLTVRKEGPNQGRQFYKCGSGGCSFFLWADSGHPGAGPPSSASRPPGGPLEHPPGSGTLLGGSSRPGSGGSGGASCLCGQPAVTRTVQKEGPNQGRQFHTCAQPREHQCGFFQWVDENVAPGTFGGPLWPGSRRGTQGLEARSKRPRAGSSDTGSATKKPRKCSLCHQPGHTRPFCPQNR

Nucleic Acid = test: Binding affinity to salmon sperm DNA assessed as DNA intercalation by circular dichroism; type: nucleic-acid assay; settings: Salmonidae
How it was run: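 CD spectra recorded in 50 mM Tris-HCl pH 8.0 with 100 mM KCl, 1 mM MgCl2 and salmon sperm DNA (25 µg/mL), inhibitor at 0, 10, 30 and 50 µM; spectral change obtained by subtracting the CD of reagent alone from the CD of DNA plus reagent.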

SMILES | Activity [1] | Activity (Nucleic Acid)
CC[C@@]1(O)C(=O)OCc2c1cc1n(c2=O)Cc2cc3ccccc3nc2-1 | Active | inactive
COc1cccc2c1C(=O)c1c(O)c3c(c(O)c1C2=O)C[C@@](O)(C(=O)CO)C[C@@H]3O[C@H]1C[C@H](N)[C@H](O)[C@H](C)O1 | – | Active
O=C1Oc2cc(O)ccc2/C1=C\c1ccc(O)cc1 | inactive | inactive
